MC4R ag barr = activates human MC4R beta-arrestin recruitment | activation, % at 8.9 µM | U2OS MC4R beta-arrestin complementation, luminescence; percent of melanotan II response, DMSO zero | AID 540308 | P32245 | 0.98% of 360,000 active;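 active = activation above a per-plate cutoff, the mean activation of sample wells on that plate plus 3 SD, cut at about 8% in these data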
ABHD5 PLIN5 PPI = ABHD5-PLIN5 protein interaction inhibition; Split G. princeps luciferase complementation, luminescence, 4 h; inhibition, % at 4 µM; 0.78% of 360,000 active;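 active = inhibition above the mean inhibition across every tested compound plus 3 SD, cut at about 22% in these data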;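 note: 0% = DMSO only wells and the 100% control is not disclosed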
MC4R antagonist = blocks human MC4R cAMP signaling; P32245; AID 540295; MC4R-expressing cells, MTII-stimulated cAMP, LANCE TR-FRET; inhibition, % at 6.5 µM; 0.48% of 360,000 active;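 active = inhibition above its plate's cutoff, the mean of tested wells on that plate plus 3 SD, cut at about 29% in these data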;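 note: 0% = Melanotan II alone and 100% = Melanotan II plus saturating MCL0020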
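system = U2OS cells with stable human MC4R expression | also added = Melanotan II challenge after compound preincubation | dosing = one concentration, 6.5 µM nominal | incubation = compound 30 min, challenge 1 h, detection 1 h | measured by = TR-FRET with Eu-cAMP and labeled anti-cAMP, 671 nm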
Beta2AR agonist = activates human beta-2 adrenergic receptor causing internalization | P07550 | Am2.2-beta2AR cells, FAP receptor internalization, flow cytometry | response, % (no concentration beside the values) | 0.43% of 340,000 active;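 active = response above a set limit, near 3 SD of response in nonfluorescent compounds, cut at about 42% in these data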
Target sequence (P07550 whole entry, looked up): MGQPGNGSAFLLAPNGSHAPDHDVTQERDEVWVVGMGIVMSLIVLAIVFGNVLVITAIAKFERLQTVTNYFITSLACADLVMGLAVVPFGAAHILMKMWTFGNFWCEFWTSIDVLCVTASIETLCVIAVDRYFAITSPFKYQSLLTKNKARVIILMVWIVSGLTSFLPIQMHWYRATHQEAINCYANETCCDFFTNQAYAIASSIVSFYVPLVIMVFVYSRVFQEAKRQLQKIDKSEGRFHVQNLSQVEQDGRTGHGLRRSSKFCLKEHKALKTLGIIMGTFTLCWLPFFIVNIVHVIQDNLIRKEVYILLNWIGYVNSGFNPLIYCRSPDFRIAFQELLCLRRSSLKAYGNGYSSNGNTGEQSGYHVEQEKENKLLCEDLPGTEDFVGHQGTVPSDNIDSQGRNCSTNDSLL
PfG6PD inh = PfG6PD (Plasmodium falciparum) enzyme inhibition | PfGluPho enzyme, NADPH resazurin-diaphorase fluorescence | inhibition, % at 20 µM | 0.78% of 350,000 active;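 active = inhibition reaching at least a set limit at 20 µM in the primary screen, cut at about 59% in these data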;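 note: 0% = DMSO wells with substrate and 100% = DMSO wells lacking glucose-6-phosphate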
cAMP nonselect = U2OS forskolin cAMP inhibition counter-screen; shares compounds with MC4R antagonist; 26% of 1,600 active; parental U2OS, LANCE TR-FRET; inhibition, % at 6.5 µM;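 active = mean inhibition over triplicates above the low-control well mean plus 3 SD, set per campaign, cut at about 13% in these data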;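 note: signal is single emission at 671 nm which falls as cellular cAMP rises; 0% = forskolin-stimulated wells and 100% = buffer without forskolin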
MC4R cAMP antag = human MC4R cAMP antagonism confirmation; shares compounds with MC4R antagonist; MC4R-expressing cells, MTII-stimulated cAMP, TR-FRET; 27% of 1,600 active; AID 602195; inhibition, % at 6.5 µM; in the data active = inhibition above about 29%;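 note: 0% = agonist stimulated wells alone and 100% = agonist stimulated wells plus saturating reference antagonist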
Starred values were filed as active, the others as inactive; . = no result shown. In the library only some 3% were active in any assay of this set; here they are far more common.

SMILES	MC4R ag barr	ABHD5 PLIN5 PPI	MC4R antagonist	Beta2AR agonist	PfG6PD inh	cAMP nonselect	MC4R cAMP antag
Cc1cc(Br)cc2cn[nH]c12	-2	7	-3	0	4	.	.
COc1ccc(NC(=O)NCc2ccco2)c(OC)c1	-1	1	33*	-2	9	2	2
C=CCNC(=O)C1CC1(c1cccc(C)c1)c1cccc(C)c1 (configuration not stated)	0	0	7	6	7	.	.
O=C(NCCCCCCNC(=O)N1CCCCCC1)N1CCCCCC1	1	-8	30*	-8	6	-3	0
O=C(NCC1CC1)C1(C(F)(F)F)CC(CCCO)CCCO1 (configuration not stated)	0	3	12	-5	-5	.	.
CCN(CC)c1ccc2c(c1)oc(=O)c1c(Cl)cc(=O)oc12	-2	14	30*	-302	8	7	19
CC1CCC/C(=N\NS(=O)(=O)c2ccccc2)C1 (configuration not stated)	2	2	37*	-7	6	-1	-1
O=C(NC(=O)c1cccc(F)c1)OC[C@@H]1CCCN2CCCC[C@H]12	0	5	1	0	6	.	.
O=C(Nc1cccc(-c2csc(Nc3cccc(C(F)(F)F)c3)n2)c1)c1ccccc1	2	-24	42*	6	39	2	16
CCn1c(CC(=O)Nc2ccc(F)cc2)nnc1SCC(=O)Nc1nnc(C)s1	3	-5	30*	5	-12	-1	0
Nc1ccc(C(=O)NN2C(=O)[C@H](Cl)C2c2ccc(Cl)cc2)cc1 (some centres not stated)	0	-3	37*	7	13	22*	19
COc1cc(NC(=O)c2cc3cccc(OC)c3o2)cc(C(=O)Nc2cccc(C(F)(F)F)c2)c1	0	-1	33*	21	16	0	-3
COc1ccc(-n2ncc3c2CC(C)(C)CC3NC(=O)CCn2cncn2)cc1 (configuration not stated)	2	-7	12	11	-14	.	.
Cc1cc(C)c(S(=O)(=O)NCC(=O)NCc2ccccn2)c(C)c1	-3	6	30*	-11	-24	0	-2
CC(C)(C)c1ccc(C(=O)O)c(C(=O)c2ccccc2)c1	5	-11	31*	12	-32	3	-8
O=C(NCC(c1cccs1)N1CCOCC1)c1ccc(Cl)c([N+](=O)[O-])c1 (configuration not stated)	-3	0	41*	-2	-8	16*	47*
CC1(C)CC(CCNC(=O)CCl)(c2ccccc2)CCO1 (configuration not stated)	0	-4	-2	-5	-14	.	.
COc1ccc(-c2noc(CCC(=O)NCCc3cccc(C)c3)n2)cc1	0	2	29*	2	0	4	-7
CC1CCCN(S(=O)(=O)c2ccc(NC(=O)CNC3CCCC3)cc2)C1 (configuration not stated)	2	-8	-6	4	-14	.	.
Cc1ccc(S(=O)(=O)N2CCCCC2)cc1NC(=O)COC(=O)c1cc[n+]([O-])cc1	2	2	29*	-2	-14	3	-4
CCCCNc1cc(=O)n(C)c(=O)n1C	-1	0	7	-1	-11	.	.
COC(=O)[C@H](Cc1ccccc1)NC(=O)NCCc1ccc(F)cc1	-1	5	29*	12	-9	32*	35*
O=C(OC1CCOC1=O)C1CCN(S(=O)(=O)c2ccc(Cl)c(C(F)(F)F)c2)CC1 (configuration not stated)	-1	4	51*	-6	-9	14*	50*
COc1cccc(-c2cnc(C(O)c3ccc(Cl)cc3)[nH]2)c1 (configuration not stated)	0	2	0	.	.	.	.
CC1=C(C(=O)N(C(C)C)C(C)C)CC(CC(=O)NCCN2CCOCC2)C(=O)N1Cc1ccc(F)cc1 (configuration not stated)	.	0	.	.	.	.	.
SMILES	MC4R ag barr	ABHD5 PLIN5 PPI	MC4R antagonist	Beta2AR agonist	PfG6PD inh	cAMP nonselect	MC4R cAMP antag
Cc1ccc(NC(=O)c2sc(Cl)nc2-c2ccccc2)cc1C	5	-8	43*	-2	-3	16*	46*
C=C(C)COc1ccc(C2NC(=O)c3ccccc3O2)cc1OCC (configuration not stated)	-1	3	-7	-1	-4	.	.
C/C(Cn1cnc([N+](=O)[O-])n1)=N\NC(=O)c1ccccc1O	-1	1	5	0	11	.	.
Cn1c(=O)c2cc(NC(=O)NCCc3cccs3)ccc2n1Cc1ccccc1	0	1	-3	.	.	.	.
COC(=O)CCCC(=O)N1CCC(CCC(=O)NC2CC2)CC1	-2	5	-4	-4	2	.	.
COc1ccc(-n2nnc3c(=O)n(Cc4ccccc4C)cnc32)cc1	-1	-2	-1	6	2	.	.
COc1cc(C(=S)N2CCOCC2)ccc1OS(=O)(=O)c1ccccc1[N+](=O)[O-]	-1	6	33*	5	5	-1	-5
CCN(CC)S(=O)(=O)c1ccc(N2CCOCC2)c(NC(=O)c2ccccc2F)c1	-3	-8	30*	-11	1	3	18
COCCNC(=S)N1CCc2cc(OC)c(OC)cc2C1COc1cc(C)cc(C)c1 (configuration not stated)	1	-1	29*	2	6	-5	12
CCn1c(=N)n(CC(=O)c2cccc([N+](=O)[O-])c2)c2ccccc21	-2	0	-9	-31	25	.	.
O=c1c(Cl)c(N2CCN(c3ccc(F)cc3)CC2)cnn1C12CC3CC(CC(C3)C1)C2	3	-7	29*	-3	-5	-1	3
Cc1sc2nc(C(C)C)nc(SCC(=O)NC3CC3)c2c1C	1	-22	18	-12	-12	.	.
O=C(COc1cccc2c1CCNC2=O)Nc1ccc(Cl)cc1	-4	6	29*	12	-2	5	0
Cc1cc(C)n(-c2nnc(Cl)c3ccccc23)n1	-5	3	37*	-1	4	30*	46*

Source: PubChem BioAssay (several laboratories)
